# Source: ChEMBL document CHEMBL1142613, “Characterization of the major metabolite of sampangine in rats” (J Nat Prod, 2000)
# The source made the active and inactive calls. The rule behind the calls is not given here.
# Legend:
# [1] = test system: Cryptococcus neoformans; assay: Antifungal activity against Cryptococcus neoformans ATCC 52657 at 100 ug/mL after 48 hrs by agar well diffusion method; type: functional; conditions: ATCC 52657, 48 h, read-out: IZ
# Procedure, shortened: (§1)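 Agar well diffusion at a test concentration of 100 µg/mL; activity read as zone of inhibition diameter in mm. C. albicans was grown in yeast nitrogen broth, C. neoformans in Mycophil broth.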
# [2] = test system: Staphylococcus aureus; assay: Antibacterial activity against Staphylococcus aureus ATCC 6538; type: functional, organism-based
# Procedure, shortened: (§2)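 Colorimetric oxidation-reduction broth assay, with Alamar blue dye added as an indicator of the organism's metabolic activity; result expressed as MIC in µg/mL; streptomycin served as positive control.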
# [3] = test system: Bacillus subtilis; assay: Antibacterial activity against Bacillus subtilis ATCC 6333; type: functional, organism-based; procedure, shortened: as §2
# [4] = test system: Pseudomonas aeruginosa; assay: Antibacterial activity against Pseudomonas aeruginosa ATCC 15442; type: functional, organism-based; procedure, shortened: as §2
# [5] = test system: Cryptococcus neoformans; assay: Antifungal activity against Cryptococcus neoformans ATCC 52657 after 48 hrs by twofold serial dilution method; type: functional; conditions: ATCC 52657, 48 h
# Procedure, shortened: (§3)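 Two-fold serial broth macrodilution. C. albicans was grown in yeast nitrogen broth and incubated 24 h; C. neoformans in Mycophil broth, 48 h; both at 37 °C. MIC taken as the lowest concentration visually inhibiting growth. Footnote notes one test sample was run in Eugon by a microplate method.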
# [6] = test system: Escherichia coli; assay: Antibacterial activity against Escherichia coli ATCC 10536; type: functional, organism-based; procedure, shortened: as §2
# [7] = test system: Candida albicans; assay: Antifungal activity against Candida albicans NIH B311 after 24 hrs by twofold serial dilution method; type: functional; procedure, shortened: as §3
# [8] = test system: Candida albicans; assay: Antifungal activity against Candida albicans NIH B311 at 100 ug/mL after 24 hrs by agar well diffusion method; type: functional; conditions: read-out: IZ; procedure, shortened: as §1
# [9] = test system: Cryptococcus neoformans; assay: Antifungal activity against Cryptococcus neoformans ATCC 52657 at 100 ug/mL after 48 hrs by bioautography; type: functional; conditions: ATCC 52657, 48 h, read-out: IZ
# Procedure, shortened: (§4)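 Bioautography at a test concentration of 100 µg/mL; activity recorded as zone of inhibition in mm. Media were yeast nitrogen broth for C. albicans and Mycophil broth for C. neoformans.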
# [10] = test system: Candida albicans; assay: Antifungal activity against Candida albicans NIH B311 at 100 ug/mL after 24 hrs by bioautography; type: functional; conditions: read-out: IZ; procedure, shortened: as §4
MIC [5] [mg/L],MIC [7] [mg/L],Structure (SMILES),zone of inhibition at 100 µg/mL [1] [mm],Activity [2],Activity [3],Activity [4],Activity [6],zone of inhibition at 100 µg/mL [8] [mm],zone of inhibition at 100 µg/mL [9] [mm],zone of inhibition at 100 µg/mL [10] [mm]
> 25,> 25,O=C(O)[C@H]1O[C@@H](Oc2c3c4c(ccnc4c4ccccc24)C=CN3)[C@H](O)[C@@H](O)[C@@H]1O,26,inactive,inactive,inactive,inactive,6,35,–
0.2,3.12,O=C1c2ccccc2-c2nccc3ccnc1c23 [SAMPANGINE],35,–,–,–,–,10,35,10
